Experimental data taken from ChEMBL document CHEMBL3259755, “Synthesis, antinociceptive activity and pharmacokinetic profiles of nicorandil and its isomers” (Bioorg Med Chem, 2014).
Calls of active or inactive are those of the source.

Legend:
[1] = test system: Mus musculus; assay: Antinociceptive activity in Swiss mouse assessed as inhibition of formaldehyde-induced nociceptive response in right hind paw at 100 to 150 mg/kg, po administered 1 hr followed by formaldehyde challenge measured 15 to 30 mins; format: functional, organism-based
Summary of the method: (§1)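 Female Swiss mice received vehicle (0.5% CMC, 4 ml/kg) or compound p.o. at 50–150 mg/kg, or at 3–30 mg/kg, 1 h before 20 µL of 0.92% formaldehyde s.c. into the dorsal right hindpaw. Paw-licking time was scored at 0–5 min (first phase) and 15–30 min (second phase). n = 9. Data: mean ± S.E.M., one-way ANOVA with Newman–Keuls.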

[2] = test system: Mus musculus; assay: Antinociceptive activity in Swiss mouse assessed as inhibition of formaldehyde-induced nociceptive response in right hind paw at 100 mg/kg, po administered 1 hr followed by formaldehyde challenge measured for 15 to 30 mins; format: functional, organism-based; set-up: dose 100 mg/kg; summary of the method: as §1
[3] = test system: Mus musculus; assay: Antinociceptive activity in Swiss mouse assessed as inhibition of formaldehyde-induced nociceptive response in right hind paw at 3 to 30 mg/kg, po administered 1 hr followed by formaldehyde challenge; format: functional, organism-based; summary of the method: as §1
[4] = Cmax in Swiss mouse at 100 mg/kg, po by LC-MS/MS analysis; format: ADME, organism-based; set-up: dose 100 mg/kg, route oral; settings: in vivo
Summary of the method: (§2)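 Female Swiss mice (25–30 g), fasted 12 h, given 100 mg/kg p.o. as a suspension in 0.5% CMC (4 mL/kg). Heparinized blood was centrifuged and plasma stored at −70 °C. Plasma was run by LC–MS/MS on a C18 column with methanol/2 mM ammonium acetate + 0.03% formic acid (33:67). Values are mean ± S.E.M.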

[5] = Tmax in Swiss mouse at 100 mg/kg, po by LC-MS/MS analysis; format: ADME, organism-based; set-up: dose 100 mg/kg, route oral; settings: in vivo; summary of the method: as §2
[6] = test system: Mus musculus; assay: Antinociceptive activity in po dosed Swiss mouse assessed as inhibition of formaldehyde-induced nociceptive response in right hind paw administered 1 hr followed by formaldehyde challenge measured over 5 mins; format: functional, organism-based; summary of the method: as §1
[7] = Half life in Swiss mouse at 100 mg/kg, po by LC-MS/MS analysis; format: ADME, organism-based; set-up: dose 100 mg/kg, route oral; settings: in vivo; summary of the method: as §2
[8] = test system: Mus musculus; assay: Antinociceptive activity in Swiss mouse assessed as inhibition of formaldehyde-induced nociceptive response in right hind paw at 100 mg/kg, po administered 1 hr followed by formaldehyde challenge measured over 5 mins; format: functional, organism-based; set-up: dose 100 mg/kg; summary of the method: as §1
[9] = test system: Plasma; assay: Drug metabolism in Swiss mouse plasma assessed as nitrite level at 100 mg/kg, po measured after 0.25 to 3 hrs by Griess assay; format: ADME, organism-based; set-up: dose 100 mg/kg, route oral; settings: in vivo
Summary of the method: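 Female Swiss mice fasted 12 h received vehicle (0.5% CMC, 4 ml/kg) or compound at 100 mg/kg p.o. After ketamine/xylazine anesthesia at 15 min, 1 h and 3 h, blood was taken from the abdominal artery to avoid hemolysis. Heparinized plasma, stored at −70 °C, was mixed 1:1 with Griess reagent for 10 min at room temperature. A540 read against blank plasma; n = 7.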

[10] = AUC (0 to t) in Swiss mouse at 100 mg/kg, po by LC-MS/MS analysis; format: ADME, organism-based; set-up: dose 100 mg/kg, route oral; settings: plasma; summary of the method: as §2
[11] = test system: Plasma; assay: Drug metabolism in Swiss mouse plasma assessed as formation of nicotinamide at 100 mg/kg, po after 10 hrs by LC-MS/MS analysis; format: ADME, organism-based; set-up: dose 100 mg/kg, route oral; settings: in vivo
Summary of the method: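 Female Swiss mice fasted 12 h received 100 mg/kg p.o. in 0.5% CMC. Six mice per time point were sampled by decapitation from 5 min to 10 h, plus six untreated controls. Heparinized plasma stored at −70 °C. Nicotinamide measured by LC–MS/MS (C18, methanol/ammonium acetate–formic acid mobile phase).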

[12] = AUC (0 to infinity) in Swiss mouse at 100 mg/kg, po by LC-MS/MS analysis; format: ADME, organism-based; set-up: time infinity, dose 100 mg/kg, route oral; settings: plasma; summary of the method: as §2
[13] = test system: Mus musculus; assay: Toxicity in Swiss mouse assessed as time spent on rotating rod at 150 mg/kg, po administered 1 hr prior to testing (reference value: 120 secs); format: organism-based; set-up: dose 150 mg/kg, route oral; settings: in vivo
Summary of the method: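 Female Swiss mice were trained on a rota-rod (14 rpm) over 3 days, with a 2 min cut-off. After baseline timing, they were dosed p.o. with vehicle (0.5% CMC, 4 ml/kg), compound at 150 mg/kg, or phenobarbital 40 mg/kg as positive control, and retested 1 h later. n = 9.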

[14] = test system: Mus musculus; assay: Antinociceptive activity in Swiss mouse assessed as inhibition of formaldehyde-induced nociceptive response in right hind paw at 50 to 150 mg/kg, po administered 5 mins followed by formaldehyde challenge measured for 15 to 30 mins; format: functional, organism-based
Summary of the method: (§3)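 Female Swiss mice received compound p.o. (50, 100 or 150 mg/kg in 0.5% CMC) 5 min before s.c. injection of 0.92% formaldehyde (20 µL) into the right hindpaw. Licking time was recorded at 0–5 min and 15–30 min; n = 9. ANOVA with Newman–Keuls.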

[15] = test system: Mus musculus; assay: Antinociceptive activity in Swiss mouse assessed as inhibition of formaldehyde-induced nociceptive response in right hind paw at 50 to 150 mg/kg, po administered 5 mins followed by formaldehyde challenge measured over 5 mins; format: functional, organism-based; summary of the method: as §3
[16] = test system: Mus musculus; assay: Antinociceptive activity in Swiss mouse assessed as inhibition of formaldehyde-induced nociceptive response in right hind paw at 150 mg/kg, po administered 1 hr followed by formaldehyde challenge measured over 5 mins; format: functional, organism-based; set-up: dose 150 mg/kg; summary of the method: as §1
[17] = test system: Mus musculus; assay: Antinociceptive activity in Swiss mouse assessed as inhibition of formaldehyde-induced nociceptive response in right hind paw at 150 mg/kg, po administered 1 hr followed by formaldehyde challenge measured 15 to 30 mins; format: functional, organism-based; set-up: dose 150 mg/kg; summary of the method: as §1
[18] = test system: Mus musculus; assay: Toxicity in Swiss mouse assessed as time spent on rotating rod at 40 mg/kg, po administered 1 hr prior to testing (reference value: 119 +/- 1 secs); format: organism-based; set-up: dose 40 mg/kg, route oral; settings: in vivo

| SMILES | inhibition [1] | inhibition [2] | inhibition [3] | Cmax [4] [ng/mL] | Tmax [5] [min] | inhibition [6] | half-life [7] [min] | inhibition [8] | Drug metabolism [9] | AUC(0-t) [10] [µg·h/mL] | Drug metabolism [11] | AUC(0-inf) [12] [µg·h/mL] | Time [13] [s] | inhibition [14] | inhibition [15] | inhibition [16] | inhibition [17] | Time [18] [s] |
| --- | --- | --- | --- | --- | --- | --- | --- | --- | --- | --- | --- | --- | --- | --- | --- | --- | --- | --- |
| O=C(NCCO[N+](=O)[O-])c1cccnc1 [NICORANDIL] | Active | Active | inactive | 42600 | 40.2 | Dose-dependent effect | 90 | Active | metabolite_detected | 121 | metabolite_detected | 123 | 120 |  |  |  |  |  |
| O=C(NCCO[N+](=O)[O-])c1ccncc1 | Active | Active |  | 49400 | 52.8 |  | 45.6 | Active | metabolite_detected | 160 | metabolite_detected | 160 | 120 |  |  |  |  |  |
| O=C(NCCO)c1cccnc1 |  |  |  |  |  |  |  |  |  |  |  |  |  | inactive | inactive |  |  |  |
| O=C(NCCO)c1ccncc1 |  |  |  |  |  |  |  |  |  |  |  |  |  | inactive | inactive |  |  |  |
| O=C(NCCO[N+](=O)[O-])c1ccccn1 |  | Active |  | 30800 | 6.6 |  | 66 | Active | metabolite_notdetected | 10.1 | metabolite_detected | 10.1 | 120 | inactive | inactive | Active | Active |  |
| O=C(NCCO)c1ccccn1 |  |  |  |  |  |  |  |  |  |  |  |  |  | inactive | inactive |  |  |  |
| CCC1(c2ccccc2)C(=O)NC(=O)NC1=O [PHENOBARBITAL] |  |  |  |  |  |  |  |  |  |  |  |  |  |  |  |  |  | 26 |
